In ChEMBL document CHEMBL4145496, “In vitro antiplasmodial efficacy of synthetic coumarin-triazole analogs” (Eur J Med Chem, 2018):
Converted amounts (≈) assume the structure as drawn. The source made the active and inactive calls. No cut-off for these calls is given here.

Tests used:
[1] = test system: Plasmodium falciparum; test: Antimalarial activity against chloroquine-sensitive Plasmodium falciparum 3D7 erythrocytic stage after 48 hrs by Giemsa staining-based microscopic analysis; type: functional, organism-based; details: 3D7, 48 h
Outline: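 Parasites kept in human O+ erythrocytes in RPMI 1640 with HEPES, NaHCO3, L-glutamine, gentamicin and Albumax II, under 3% O2/4% CO2/93% N2 at 37 °C. DMSO stocks (1 mg/ml) diluted into gentamicin-free RPMI. Graded concentrations for 48 h at 37 °C, medium changed at 24 h, in triplicate. Parasites counted per about 4000 erythrocytes on Giemsa thin smears. IC50 taken from semi-log plots.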

[2] = Cytotoxicity against human HuH7 cells assessed as reduction in cell viability after 72 hrs by MTT assay; type: cell-based, Huh-7
Outline: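 Huh-7 monolayers grown in DMEM at 37 °C in 5% CO2. Cells seeded at about 20,000 per well and left 24 h, then given fresh medium containing 1, 10, 20, 30, 50 or 100 μg/mL compound for 72 h. Viability read by MTT, absorbance at 570 nm.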

[3] = molecular target: DNA gyrase (Escherichia coli) (UniProt P0AES6+P0AES4); test: Inhibition of Escherichia coli DNA gyrase assessed as inhibition of enzyme-mediated supercoiling of relaxed pHOT1 DNA substrate at IC50 after 1 hr by ethidium bromide staining based agarose gel electrophoresis; type: protein-complex assay

Row | IC50 [1] | inhibition [3] | Compound | CC50 at 72 h [2]
1 | 6.4 mg/L (≈ 18.4 µM) | – | Cc1cc(=O)oc2cc(OCc3cn(Cc4ccccc4)nn3)ccc12 | > 100 mg/L
2 | 2.23 mg/L (≈ 5.68 µM) | – | Cc1cc(=O)oc2cc(OCc3cn(Cc4ccc([N+](=O)[O-])cc4)nn3)ccc12 | > 100 mg/L
3 | 2.48 mg/L (≈ 7.06 µM) | – | Cc1cc(=O)oc2cc(OCc3cn(-c4ccccc4F)nn3)ccc12 | > 100 mg/L
4 | 11.1 mg/L (≈ 26.1 µM) | – | COc1cc(-n2cc(COc3ccc4c(C)cc(=O)oc4c3)nn2)cc(OC)c1OC | > 100 mg/L
5 | 0.893 mg/L (≈ 2.47 µM) | Active | Cc1cc(C)cc(-n2cc(COc3ccc4c(C)cc(=O)oc4c3)nn2)c1 | > 100 mg/L
6 | 7.43 mg/L (≈ 19.3 µM) | – | Cc1cc(=O)oc2cc(OCc3cn(-c4ccc(F)c(Cl)c4)nn3)ccc12 | > 100 mg/L
7 | 5 mg/L (≈ 12 µM) | – | Cc1cc(=O)oc2cc(OCc3cn(-c4ccc(OC(F)(F)F)cc4)nn3)ccc12 | > 100 mg/L
8 | 9.46 mg/L (≈ 26.9 µM) | – | Cc1cc(=O)oc2cc(OCc3cn(-c4cccc(F)c4)nn3)ccc12 | > 100 mg/L
9 | 8.94 mg/L (≈ 24.3 µM) | – | Cc1cc(=O)oc2cc(OCc3cn(-c4ccccc4Cl)nn3)ccc12 | > 100 mg/L
10 | 3.36 mg/L (≈ 11.2 µM) | – | Cc1cc(=O)oc2cc(OCc3cn(CCO)nn3)ccc12 | > 100 mg/L
11 | 4.16 mg/L (≈ 10.7 µM) | – | CC(=O)Nc1ccc(-n2cc(COc3ccc4c(C)cc(=O)oc4c3)nn2)cc1 | > 100 mg/L
12 | 4.56 mg/L (≈ 10.7 µM) | – | Cc1cc(=O)oc2cc(OCc3cn(-c4ccc(Oc5ccccc5)cc4)nn3)ccc12 | > 100 mg/L
13 | 6.43 mg/L (≈ 18.3 µM) | – | Cc1cc(=O)oc2cc(OCc3cn(-c4ccc(F)cc4)nn3)ccc12 | > 100 mg/L
14 | 1.5 mg/L (≈ 3.92 µM) | Active | Cc1ccc(-n2cc(COc3ccc4c(C)cc(=O)oc4c3)nn2)c(Cl)c1 | > 100 mg/L
15 | 1.82 mg/L (≈ 7.06 µM) | – | Cc1cc(=O)oc2cc(OCc3c[nH]nn3)ccc12 | > 100 mg/L
16 | 6.86 mg/L (≈ 18.1 µM) | – | Cc1cc(=O)oc2cc(OCc3cn(-c4ccccc4[N+](=O)[O-])nn3)ccc12 | > 100 mg/L
17 | 15.4 mg/L (≈ 41.7 µM) | – | Cc1cc(=O)oc2cc(OCc3cn(-c4ccc(F)cc4F)nn3)ccc12 | > 100 mg/L
18 | 8.43 mg/L (≈ 22.9 µM) | – | Cc1cc(=O)oc2cc(OCc3cn(-c4ccc(Cl)cc4)nn3)ccc12 | > 100 mg/L
19 | 10.6 mg/L (≈ 25.3 µM) | – | Cc1cc(=O)oc2cc(OCc3cn(-c4ccnc5cc(Cl)ccc45)nn3)ccc12 | > 100 mg/L
20 | 0.763 mg/L (≈ 1.94 µM) | Active | COc1ccc(-n2cc(COc3ccc4c(C)cc(=O)oc4c3)nn2)c(OC)c1 | > 100 mg/L
21 | 12.8 mg/L (≈ 35 µM) | – | Cc1cc(F)ccc1-n1cc(COc2ccc3c(C)cc(=O)oc3c2)nn1 | > 100 mg/L
22 | 3.3 mg/L (≈ 10 µM) | – | COC(=O)Cn1cc(COc2ccc3c(C)cc(=O)oc3c2)nn1 | > 100 mg/L
